These results are taken from ChEMBL document CHEMBL1126152, “Fluoronaphthyridines as antibacterial agents. 4. Synthesis and structure-activity relationships of 5-substituted-6-fluoro-7-(cycloalkylamino)-1,4-dihydro-4-oxo-1,8- naphthyridine-3-carboxylic acids” (J Med Chem, 1992).

SMILES strings stand for the structures. ≈ marks a conversion by molar mass, not a printed value.

The subject of data set [1] is Pseudomonas aeruginosa. The experiment in a line: animal or person. The class given is functional. The settings on record: in Mus musculus, po, read-out: PD50.
Data set [2] in a line: Partition coefficient (logD). The note with it: octanol/water.
Data set [3] concerns Staphylococcus aureus. As to the kind of experiment: Antibacterial activity against Staphylococcus aureus. The class given is functional.
The test system of data set [4] is Escherichia coli. The experiment in a line: In vitro for antibacterial activity against Escherichia coli. The class given is functional. In a few lines:
(§1)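 MIC by serial 2-fold broth dilution in nutrient broth with an inoculum of 10^6 CFU/mL. Compound range was 0.0005–250 μg/mL. Plates were incubated 18 h at 37 °C. MIC was taken as the lowest concentration preventing visible growth.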

The nature of data set [5]: Lethal dose was determined in OF1-strain female Swiss mice after intra venous administration of the drug. The settings on record: mouse, in vivo, iv.
Data set [6] has as its system Pseudomonas aeruginosa. The experiment in a line: In vitro for antibacterial activity against Pseudomonas aeruginosa. The class given is functional. In outline:
as §1

In a further data set the test system is Morganella morganii. The experiment in a line: In vitro for antibacterial activity against Morganella morganii. The class given is functional. In a few lines: as §1
Data set [7] deals with Staphylococcus aureus. As to the kind of experiment: animal or person. The class given is functional. The settings on record: in Mus musculus, po, read-out: PD50.
The test system of data set [8] is Streptococcus pneumoniae. As to the kind of experiment: animal or person. The settings on record: in Mus musculus, po, read-out: PD50. It counts as functional.
Data set [9] in a line: Solubility was measured at PH - 7.2 buffer.
Data set [10] concerns Escherichia coli. The experiment in a line: Compound was tested for […] against Escherichia coli A 15119 after oral administration of drug in mice. It counts as functional. The note with it: read-out: PD50. In outline:
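Mouse protection test against systemic infection. Compound was dissolved in sterile water and given orally to female OF1-strain Swiss mice weighing 18–25 g, with five mice per group.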

The test system of the next data set is Enterobacter cloacae. The experiment in a line: In vitro for antibacterial activity against Enterobacter cloacae. It counts as functional.
The subject of another data set is Serratia marcescens. The experiment in a line: In vitro for antibacterial activity against Serratia marcescens. The class given is functional. In a few lines: as §1
The test system of the next data set is Klebsiella pneumoniae. As to the kind of experiment: In vitro for antibacterial activity against Klebsiella pneumoniae. It counts as functional. In a few lines: as §1
The next data set has as its system Proteus mirabilis. The experiment in a line: In vitro for antibacterial activity against Proteus mirabilis. It counts as functional. In a few lines: as §1
For the next data set, the system named is Enterococcus faecalis. As to the kind of experiment: In vitro for antibacterial activity against Enterococcus faecalis. The class given is functional. In outline: as §1
Data set [11] concerns Streptococcus pneumoniae. As to the kind of experiment: Antibacterial activity against Streptococcus pneumoniae. It counts as functional.
Data set [12] is described as follows: Lethal dose was determined in OF1-strain female Swiss mice after oral administration of the drug. The settings on record: mouse, in vivo.
The test system of the next data set is Bacteroides fragilis. As to the kind of experiment: In vitro for antibacterial activity against […]. The class given is functional. In a few lines: as §1

In general, logD refers to the decadic logarithm of the distribution of all forms, ionised or not, between an organic phase and buffer at a given pH. Lower therefore signals a more hydrophilic compound. One may read the MIC as the least concentration at which growth counts as inhibited. The LD50 is the dose at which mortality reaches 50%. In general, solubility refers to the dissolved amount per volume that the medium holds. Low readings indicate little dissolved substance, high ones much dissolved substance. In the case of `Cc1c(F)c(N2CC[C@H](N)C2)nc2c1c(=O)c(C(=O)O)cn2-c1ccc(F)cc1`, the ED50 in the data set with Pseudomonas aeruginosa [1] worked out at 2.9 mg/kg; in the data set on Staphylococcus aureus [7], 4.2 mg/kg; with Streptococcus pneumoniae [8], 14.4 mg/kg; in the data set on Escherichia coli [10], 4.9 mg/kg. Besides, the logD in [2] came out at 0.91. Further, the MIC was 0.004 µg/mL (≈ 0.00999 µM) in the data set with Staphylococcus aureus [3]; 0.002 µg/mL (≈ 0.005 µM) against Escherichia coli [4]; 0.25 µg/mL (≈ 0.624 µM) against Pseudomonas aeruginosa [6]; 0.008 µg/mL (≈ 0.02 µM) with Morganella morganii; 0.002 µg/mL (≈ 0.005 µM) against Enterobacter cloacae; 0.03 µg/mL (≈ 0.0749 µM) in the data set on Serratia marcescens. Also, the MIC in the data set on Klebsiella pneumoniae was determined as 0.002 µg/mL (≈ 0.005 µM); in the data set with Proteus mirabilis, 0.008 µg/mL (≈ 0.02 µM); in the data set on Enterococcus faecalis, 0.06 µg/mL (≈ 0.15 µM); against Streptococcus pneumoniae [11], 0.03 µg/mL (≈ 0.0749 µM). The values for the LD50 in data set [5] and in data set [12] were 94 mg/kg and 2500 mg/kg, respectively. The solubility in [9] was found to be 80 µg/mL (≈ 200 µM).

`CC(C)(C)n1cc(C(=O)O)c(=O)c2cc(F)c(N3CC[C@H](N)C3)nc21`: the MIC with Staphylococcus aureus [3] was 0.004 µg/mL (≈ 0.0115 µM); against Escherichia coli [4], 0.02 µg/mL (≈ 0.0574 µM); against Pseudomonas aeruginosa [6], 0.25 µg/mL (≈ 0.718 µM); in the data set with Morganella morganii, 0.13 µg/mL (≈ 0.373 µM); in the data set with Enterobacter cloacae, 0.03 µg/mL (≈ 0.0861 µM); in the data set on Bacteroides fragilis, 1 µg/mL (≈ 2.87 µM). Moreover, the MIC was found to be 0.25 µg/mL (≈ 0.718 µM) in the data set on Serratia marcescens; 0.03 µg/mL (≈ 0.0861 µM) against Klebsiella pneumoniae; 0.13 µg/mL (≈ 0.373 µM) against Proteus mirabilis; 0.06 µg/mL (≈ 0.172 µM) against Enterococcus faecalis; 0.008 µg/mL (≈ 0.023 µM) in the data set on Streptococcus pneumoniae [11].

Regarding `Cc1c(F)c(N2CC[C@H](N)C2)nc2c1c(=O)c(C(=O)O)cn2C(C)(C)CF`, the MIC with Staphylococcus aureus [3] amounted to 0.25 µg/mL (≈ 0.657 µM); against Escherichia coli [4] it was 0.016 µg/mL (≈ 0.0421 µM); with Pseudomonas aeruginosa [6], 2 µg/mL (≈ 5.26 µM); in the data set on Morganella morganii, 0.5 µg/mL (≈ 1.31 µM); against Enterobacter cloacae it was 0.25 µg/mL (≈ 0.657 µM); with Bacteroides fragilis, 2 µg/mL (≈ 5.26 µM). The MIC in the data set on Serratia marcescens turned out to be 0.5 µg/mL (≈ 1.31 µM); against Klebsiella pneumoniae, 0.03 µg/mL (≈ 0.0789 µM); with Proteus mirabilis it was 0.5 µg/mL (≈ 1.31 µM); in the data set with Enterococcus faecalis it was 2 µg/mL (≈ 5.26 µM); in the data set on Streptococcus pneumoniae [11], 2 µg/mL (≈ 5.26 µM).

Regarding `Cc1c(F)c(N2CC3CCC2CN3)nc2c1c(=O)c(C(=O)O)cn2C1CC1` (configuration not stated), the MIC in the data set on Staphylococcus aureus [3] is 0.03 µg/mL (≈ 0.0806 µM); against Escherichia coli [4] it was 0.008 µg/mL (≈ 0.0215 µM); with Pseudomonas aeruginosa [6], 0.5 µg/mL (≈ 1.34 µM); in the data set with Morganella morganii it was 0.06 µg/mL (≈ 0.161 µM); with Enterobacter cloacae, 0.06 µg/mL (≈ 0.161 µM); against Bacteroides fragilis, 16 µg/mL (≈ 43 µM). Also, the MIC in the data set on Serratia marcescens was 0.13 µg/mL (≈ 0.349 µM); in the data set on Klebsiella pneumoniae it was 0.016 µg/mL (≈ 0.043 µM); against Proteus mirabilis it was 0.13 µg/mL (≈ 0.349 µM); with Enterococcus faecalis, 0.13 µg/mL (≈ 0.349 µM); against Streptococcus pneumoniae [11], 0.13 µg/mL (≈ 0.349 µM).

With `N[C@H]1CCN(c2nc3c(c(-c4ccccc4)c2F)c(=O)c(C(=O)O)cn3C2CC2)C1`, the MIC against Staphylococcus aureus [3] worked out at 2 µg/mL (≈ 4.9 µM); in the data set on Escherichia coli [4] it was 1 µg/mL (≈ 2.45 µM); against Pseudomonas aeruginosa [6], 32 µg/mL (≈ 78.3 µM); in the data set with Morganella morganii, 8 µg/mL (≈ 19.6 µM); in the data set with Enterobacter cloacae it was 2 µg/mL (≈ 4.9 µM); against Bacteroides fragilis, 125 µg/mL (≈ 306 µM). Further, the MIC in the data set with Serratia marcescens is 16 µg/mL (≈ 39.2 µM); with Klebsiella pneumoniae it was 2 µg/mL (≈ 4.9 µM); in the data set with Proteus mirabilis, 16 µg/mL (≈ 39.2 µM); with Enterococcus faecalis, 64 µg/mL (≈ 157 µM); in the data set on Streptococcus pneumoniae [11], 8 µg/mL (≈ 19.6 µM).

As for `CC(C)(C)n1cc(C(=O)O)c(=O)c2cc(F)c(N3CCNCC3)nc21`, the logD in data set [2] was -0.33. The MIC in the data set with Staphylococcus aureus [3] came to 0.06 µg/mL (≈ 0.172 µM); against Escherichia coli [4] it was 0.02 µg/mL (≈ 0.0574 µM); in the data set on Pseudomonas aeruginosa [6] it was 0.5 µg/mL (≈ 1.44 µM); with Morganella morganii, 0.06 µg/mL (≈ 0.172 µM); against Enterobacter cloacae, 0.06 µg/mL (≈ 0.172 µM); in the data set on Bacteroides fragilis, 8 µg/mL (≈ 23 µM). In addition, the minimum inhibitory concentration (MIC) is 0.06 µg/mL (≈ 0.172 µM) in the data set with Serratia marcescens; 0.03 µg/mL (≈ 0.0861 µM) against Klebsiella pneumoniae; 0.13 µg/mL (≈ 0.373 µM) with Proteus mirabilis; 1 µg/mL (≈ 2.87 µM) against Enterococcus faecalis; 1 µg/mL (≈ 2.87 µM) against Streptococcus pneumoniae [11]. The compound also returned a solubility in [9] of 820 µg/mL (≈ 2350 µM).

Take `Cc1c(F)c(N2CCNCC2)nc2c1c(=O)c(C(=O)O)cn2-c1ccc(F)cc1F`: the MIC in the data set with Staphylococcus aureus [3] came out at 0.016 µg/mL (≈ 0.0382 µM); with Escherichia coli [4], 0.016 µg/mL (≈ 0.0382 µM); against Pseudomonas aeruginosa [6], 1 µg/mL (≈ 2.39 µM); against Morganella morganii, 0.13 µg/mL (≈ 0.311 µM); in the data set with Enterobacter cloacae, 0.03 µg/mL (≈ 0.0717 µM); in the data set on Bacteroides fragilis, 4 µg/mL (≈ 9.56 µM). Also, the MIC with Serratia marcescens was 0.25 µg/mL (≈ 0.598 µM); with Klebsiella pneumoniae, 0.03 µg/mL (≈ 0.0717 µM); with Proteus mirabilis, 0.25 µg/mL (≈ 0.598 µM); in the data set on Enterococcus faecalis, 1 µg/mL (≈ 2.39 µM); against Streptococcus pneumoniae [11], 0.25 µg/mL (≈ 0.598 µM).

On to `N[C@H]1CCN(c2nc3c(cc2F)c(=O)c(C(=O)O)cn3-c2ccc(F)cc2F)C1`, for which the MIC is 0.008 µg/mL (≈ 0.0198 µM) in the data set on Staphylococcus aureus [3]; 0.008 µg/mL (≈ 0.0198 µM) against Escherichia coli [4]; 0.25 µg/mL (≈ 0.618 µM) in the data set with Pseudomonas aeruginosa [6]; 0.06 µg/mL (≈ 0.148 µM) in the data set on Morganella morganii; 0.016 µg/mL (≈ 0.0396 µM) against Enterobacter cloacae; 0.5 µg/mL (≈ 1.24 µM) against Bacteroides fragilis. In addition, the MIC in the data set on Serratia marcescens was 0.06 µg/mL (≈ 0.148 µM); in the data set on Klebsiella pneumoniae, 0.008 µg/mL (≈ 0.0198 µM); against Proteus mirabilis it was 0.03 µg/mL (≈ 0.0742 µM); against Enterococcus faecalis it was 0.13 µg/mL (≈ 0.322 µM); in the data set on Streptococcus pneumoniae [11] it was 0.06 µg/mL (≈ 0.148 µM).
